Laboratory results published in ChEMBL document CHEMBL4513216, “Probing the Open Global Health Chemical Diversity Library for Multistage-Active Starting Points for Next-Generation Antimalarials” (ACS Infect Dis, 2020).

Assay: Toxicity liver stage against HepG2, at 10uM
Format: cell-based
Set-up: test concentration 10 uM, cell line HepG2-A16-CD81EGFP
Settings: human, HepG2-A16-CD81EGFP cells; read-out: INHIBITION
Procedure, shortened: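 Uninfected HepG2-A16-CD81EGFP cells, 3 × 10^3 per well, 1536-well, plated on prespotted compound at 10 μM final, parasite-free screening media added to match infected plates; puromycin 10 μM positive, DMSO 0.5% negative; run in parallel with 48 h PbLuc assay at 37 °C, 5% CO2; viability by CellTiter-Glo luminescence, normalized to controls.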

Row | Compound | cytotoxicity at 10 µM
1 | O=C(NCC(O)COc1ccc(C(F)(F)F)cc1)Nc1nncs1 (configuration not stated) | -14.2%
2 | CCCC(=O)Nc1cccc([C@H]2C[C@@H](NC(C)=O)CCO2)c1 | 5.09%
3 | CC(C)Nc1nc2c(cc1C(=O)NCC1CC1)CCN(S(C)(=O)=O)CC2 | -1.48%
4 | Cc1nc(CNC(=O)NCCc2ccc(N(C)C)cc2)cs1 | -11.6%
5 | c1csc(CN2CCc3ncnc(C4CCOC4)c3CC2)c1 (configuration not stated) | 8.01%
6 | CS(=O)(=O)N1C[C@H]2CCCN(Cc3nccs3)[C@H]2C1 | -1.65%
7 | O=C(N1CCOCC1CO)C1(c2cccs2)CCCC1 (configuration not stated) | 0.161%
8 | CC1=C(C(N)=O)C(c2cn(C)nc2C)N2C(=O)CSC2=N1 (configuration not stated) | 4.43%
9 | CCOc1cc([C@H]2N[C@@H](c3nc(C)cs3)Cc3ccsc32)ccc1OC | 24.3%
10 | N#Cc1ccc(CNCCS(=O)(=O)N2CCc3ccccc32)cc1 | -4.11%
11 | O=C1CO[C@@H]2CN(C(=O)CCc3ccccc3)C[C@H]2N1 | 6.06%
12 | OCCCN(CCc1cccc(F)c1)C1CC1 | -8.9%
13 | Cc1nnc(-c2cccc(C#N)c2)n1C1CCCN(C(C)C)C1=O (configuration not stated) | -6.74%
14 | COCCc1noc(CN2CCC3(CCCO3)CCC2=O)n1 (configuration not stated) | 5.35%
15 | O=C(NC1(c2nnn(CC3CC3)n2)CCCC1)c1ccccc1 | 6.48%
16 | c1ccc(-c2nc(CCNCc3cccnc3)co2)cc1 | -5.35%
17 | CN(c1ncccc1CNS(=O)(=O)N1CCOCC1)C1CCCCC1 | 6.39%
18 | OCCN1CCOC2(CCCN(c3ncc(F)cn3)C2)C1 (configuration not stated) | 5.98%
19 | CCSCCC(=O)NS(=O)(=O)c1ccc2c(c1)OCCO2 | 0.35%
20 | C[C@@H]1CN(CC(C)(C)N2CCOCC2)C[C@@]1(O)C1CC1 | 2.93%
21 | Cc1ccc(C2CSCCN2CC(=O)N2CCOCC2)cc1 (configuration not stated) | 9.04%
22 | Cn1ccnc1C(=O)NC[C@@H]1OC[C@H]2CN(CC3CC3)CC[C@H]21 | -115%
23 | CCc1c(C)[nH]c(C(C)(N)CC)nc1=O (configuration not stated) | -4.04%

Row | Compound | cytotoxicity at 10 µM
24 | Cn1cc(CN2CCCC(CCc3ccccc3C(F)(F)F)C2)cn1 (configuration not stated) | -4.24%
25 | CCN(CC)Cc1nc(Cc2cccc(C(F)(F)F)c2)no1 | 9.76%
26 | COCC(=O)N1C[C@H]2CC[C@@]3(N=C(c4ccccc4)NC3=O)[C@H]2C1 | 3.83%
27 | CN(Cc1cccnc1)[C@@H]1CN(C(=O)c2ccno2)[C@@H]2CCCO[C@H]12 | -118%
28 | Cc1cccc(N(CC(=O)c2ccccc2)C2=NCCCCC2)c1 | 14.5%
29 | COc1c(C2CCCN2c2ncnc3c2cnn3C)c(C)nn1C (configuration not stated) | 1.95%
30 | Nc1nc2c(c(NCc3ccncc3)n1)CCCC2 | 4.56%
31 | COc1ccc(-c2ccnc(N)c2)c(OC)c1 | 17.6%
32 | CC(=O)N1CCCN(C(=O)NCc2cc[nH]n2)CC1 | -6.44%
33 | N#Cc1ccc(C(=O)N2CCOC[C@H](Oc3cnccn3)C2)cc1 | 5.88%
34 | Cc1cnc(-c2nc(C3CCN(Cc4ccccc4C)CC3)no2)cn1 | 4.08%
35 | O=C(c1cnc(NCCC2CCCO2)c(Cl)c1)N1CCCCC1 (configuration not stated) | -2.01%
36 | CC(C)N1CCc2ncn(C)c2C1C(=O)N1CCOCC1 (configuration not stated) | 10.9%
37 | CN(C)C(=O)c1cccc(C[S+]([O-])CC(=O)NC2CCCC2)c1 (configuration not stated) | 5.79%
38 | COc1ccc(-n2nnc(C(=O)O)c2-c2ccccn2)cc1 | 13.7%
39 | Cc1c(F)cc(C(=O)O)cc1S(=O)(=O)Nc1cccc(C(F)F)c1 | -1.35%
40 | CS(=O)(=O)c1ccc(OCCNCc2cccc(O)c2)cc1 | 2.21%
41 | CCn1c(C)nnc1CN(C)C1CCN(Cc2ccccn2)C1 (configuration not stated) | 1.8%
42 | COc1ccc(CCNC(C)c2ccc3[nH]c(=O)[nH]c3c2)cc1OC (configuration not stated) | -16.8%
43 | CCOC(C)c1noc(CN2CCN(Cc3cccc(F)c3)CC2)n1 (configuration not stated) | 7.66%
44 | CCc1nc(C2CCCN2CC(=O)Nc2sc(C)c(C)c2C)no1 (configuration not stated) | -10.9%
45 | Cc1cc(CN2CCCC2)cc(Oc2ccc3c(c2)CC(CN)O3)c1 (configuration not stated) | 0.298%
46 | O=C1CCNC(=O)N1CC(=O)N1CCC1c1ccc(F)cc1 (configuration not stated) | 7.46%

Row | Compound | cytotoxicity at 10 µM
47 | CCCn1cnnc1-c1nc2c([nH]1)CC(c1ccc(Cl)cc1)CNC2=O (configuration not stated) | -31.1%
48 | Cc1[nH]c2c(F)cccc2c1CC(=O)NCCCNc1cccnc1 | 1.56%
49 | CN(Cc1cccnc1)Cc1cncc2c1CCN(c1ccccn1)C2 | -108%
50 | COC(=O)c1cccc(C2CNCCN2C)c1 (configuration not stated) | 0.5%
51 | NC(=O)C(NCc1nn(-c2ccccc2)c2c1CCC2)c1ccccc1 (configuration not stated) | -5.86%
52 | CC1(C)CC(NC(=O)c2cnn(-c3ccccc3F)c2N)CC(C)(C)N1 | -4.14%
53 | Cn1cccc1C(O)CNS(=O)(=O)c1ccccc1F (configuration not stated) | -14.6%
54 | Cn1cc(CN2CCCC(O)C2)c(-c2ccccc2F)n1 (configuration not stated) | -2.31%
55 | CCc1nc(CSc2nnc(N)n2C2CC2)no1 | 6.12%
56 | O=C(c1cnccn1)N1CCN2C[C@H](OCc3ccccc3F)C[C@H]2C1 | -2.16%
57 | CCN(CCNC(=O)c1cccnc1OCCOC)C1CC1 | -0.966%
58 | CN(Cc1cn2c(n1)CN(CC1CC1)CC2)Cc1ccco1 | 1.39%
59 | CN(CC(C)(C)O)C1CCCN(Cc2noc(C3CC3)n2)C1 (configuration not stated) | 0.85%
60 | Cc1cc2c(cc1CN1CCCCC1CCn1ccnc1C)OCO2 (configuration not stated) | 3.09%
61 | CC(C)Cc1cc(CNC(=O)C2CCCN(C(=O)N(C)C)C2)no1 (configuration not stated) | 2.31%
62 | Cc1nc(CNC2CC(=O)N(CCc3cccc(Cl)c3)C2)c[nH]1 (configuration not stated) | -133%
63 | CN(C)c1ccc(CNC(=O)c2ccc(Cl)cc2F)cc1 | -8.33%
64 | CC(=O)N1N=C(c2ccccc2)OC1C(=O)NCCc1ccc(O)cc1 (configuration not stated) | -4%
65 | CC(C)CNC(=O)c1ccc(NC(=O)NC(C)(C)CO)cc1Cl | 6.27%
66 | Cc1nccn1CCN(C)c1cc(C(C)C)nc2ccnn12 | -3.88%
67 | NCc1cn(CC2CCCN(C(=O)CC3=CCCCC3)C2)nn1 (configuration not stated) | 1.46%
68 | CN1CCO[C@@H]2CN(C(=O)NCc3cccc(F)c3)CC[C@@H]2C1 | -111%
69 | CC(C)c1ccnc(N[C@H]2COC[C@@H]2N2CCCC2)n1 | -4.48%

Row | Compound | cytotoxicity at 10 µM
70 | Cc1nc(C)n(CC2CCCN(CCC(=O)N3CCCCC3)C2)n1 (configuration not stated) | 3.9%
71 | Cc1cc(C)cc(C(=O)Nc2ccc(CC3CC(=O)NC3=O)cc2)c1 (configuration not stated) | -3%
72 | CC(OCC1CC1)C(=O)N1CCCN(Cc2cnn(C)c2)CC1 (configuration not stated) | 2.55%
73 | COc1cccc(OC)c1C(C(=O)O)N(C)Cc1c(C)n[nH]c1C (configuration not stated) | 2.14%
74 | CC(C1CCN(Cc2c(Cl)cncc2Cl)CC1)N1CCN(C)CC1 (configuration not stated) | -12.2%
75 | Cc1ccccc1CC(=O)N1C[C@@H](O)[C@H](N2CCC(F)(F)CC2)C1 | -14%
76 | CC(=O)N1CCN(C(=O)c2ccc3ccn(C)c3c2)CC1 | -0.173%
77 | Cn1ccnc1COc1ccc(CSc2nnnn2C2CC2)cc1 | -0.146%
78 | Cc1cnn(CC2CCCN2Cc2cn3ccsc3n2)c1 (configuration not stated) | -1.75%
79 | Cc1cc(C(=O)N2CCCC(c3nncn3C)C2)no1 (configuration not stated) | 0.541%
80 | NC(=O)c1ccc(C2CCCNC2)nc1 (configuration not stated) | -15.1%
81 | CN(C)CCO[C@H]1C[C@@H](O)C12CCN(c1cnccn1)CC2 | 3.79%
82 | Cc1ccc(CN2CCCn3nnc(COCC4CC4)c3C2)s1 | -6.51%
83 | CCN1CCCC(C)(C(=O)NCCc2n[nH]c(=O)[nH]2)C1 (configuration not stated) | -1.76%
84 | Cc1cnn(C2CCCN(C(=O)Cc3cn4ccccc4n3)C2)c1 (configuration not stated) | -3.15%
85 | CCn1ccnc1CN1CCN(C(C)C)CC1C (configuration not stated) | -6.58%
86 | CC1CCCN(C(=O)c2cccc(CS(C)(=O)=O)c2)C1 (configuration not stated) | -1.42%
87 | N#Cc1cccnc1Oc1cc(F)c(CN2CCCC2)c(Cl)c1 | -13.9%
88 | O=C(COc1ccccc1F)NCCC(O)c1ccco1 (configuration not stated) | -4.18%
89 | Cc1cnc(NC(C)Cc2cccnc2)nc1N(C)C (configuration not stated) | -4.03%
90 | CN(Cc1ccccn1)C1CCCN(c2cccnn2)C1 (configuration not stated) | -13.4%
91 | CN1CC(C(=O)NCc2cccnc2OCC(F)(F)F)CC1=O (configuration not stated) | -6.6%
92 | CC1(c2ccccc2)CCCN(Cc2cncn2C2CCCC2)C1 (configuration not stated) | 16.3%

Row | Compound | cytotoxicity at 10 µM
93 | Cc1nc(C2CCCN2CCCS(=O)(=O)c2ccccc2)no1 (configuration not stated) | -4.42%
94 | O=C(Cc1ccccn1)N1CCN(CC2CC2)c2ncccc2C1 | 1.34%
95 | CN(C)C(=O)c1ccc2c(c1)N(C)C(CC(=O)NCc1ncc[nH]1)CO2 (configuration not stated) | -5.93%
96 | Cn1ccc(CN2CCC(NC(=O)C3CCCCC3)CC2)cc1=O | -13%
97 | CCCc1nc(CN2CCOC(Cn3cncn3)C2)cs1 (configuration not stated) | -8.44%
98 | c1ccc(-c2cccc(N3CCC(NCCc4cscn4)CC3)c2)cc1 | 3.58%
99 | CC(=O)NS(=O)(=O)c1ccc(F)cc1C(F)(F)F | 1.25%
100 | COc1ccccc1CC(=O)N1CCCC(n2nc(C)nc2C)C1 (configuration not stated) | -4.47%
101 | OCCn1nccc1C1CCN(CCOc2ccccc2F)CC1 | -5.25%
102 | CC(=O)N1CCCc2cc(Nc3nccn(C)c3=O)ccc21 | -49.4%
103 | Cc1cc(CN2CCN(C(=O)C3(C#N)CCCC3)CC2)on1 | -14.9%
104 | O=C(Nc1cccnc1)[C@@H]1C[C@H]2OCC[C@H]2N(Cc2nccs2)C1 | 5.02%
105 | CN(CCc1ccccc1)c1cnn(CC(=O)N2CCSCC2)c(=O)c1 | -8.74%
106 | CN(C)c1ncc(-c2ccncc2)c(CCNC(=O)C2CC2)n1 | 0.05%
107 | COc1cc(Cl)c(NCc2c(C)noc2C)cc1OC | 8.77%
108 | CN1CCCC[C@@H]2[C@H]1[C@@H](c1ccccc1)CCN2C(=O)c1ccccn1 | -14.7%
109 | Cc1cc(C(=O)NCCN2CCCc3ccccc32)[nH]n1 | 0.868%
110 | Cn1cc(C(=O)N2CCCC(CN3CCCC3=O)C2)cn1 (configuration not stated) | -12.6%
111 | CC(C)CCn1[nH]c(CNc2ccc(F)cc2)nc1=O | 11.3%
112 | Cc1nc(COCc2cnc3n2CCN(C)C3C)cs1 (configuration not stated) | 6.01%
